Laboratory results published in BindingDB's records for doi:10.1021/acs.jmedchem.0c00522 (Leiden University & Oncode Institute, 2020).

Columns and labels:
[1] = target: T1, Phospholipase A and acyltransferase 5 (Homo sapiens, UniProt Q96KN8); assay: Inhibition of full-length C-terminal FLAG-tagged human PLAAT5 expressed in HEK293T cell lysate preincubated for 30 mins followed by MB064 addition and measured after 20 mins by SDS-PAGE based ABPP analysis
T1 sequence (Q96KN8 whole entry): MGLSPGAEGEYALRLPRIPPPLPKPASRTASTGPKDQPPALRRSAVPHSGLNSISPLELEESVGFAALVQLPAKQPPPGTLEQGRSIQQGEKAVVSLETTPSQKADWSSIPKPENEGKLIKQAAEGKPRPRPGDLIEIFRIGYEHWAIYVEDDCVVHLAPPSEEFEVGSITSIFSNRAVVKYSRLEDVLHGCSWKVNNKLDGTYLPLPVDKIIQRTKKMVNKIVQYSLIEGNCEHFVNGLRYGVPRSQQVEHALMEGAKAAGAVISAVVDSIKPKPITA
In short: (§1)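 Dose–response competitive ABPP on cytosol only, from HEK293T overexpressing FLAG-tagged PLAAT. Inhibitor 30 min rt, then MB064 20 min rt. PLAAT2 0.25 μg/μL with 250 nM probe; PLAAT3 0.5 μg/μL with 250 nM; PLAAT4 and PLAAT5 1 μg/μL with 500 nM. Fluorescence normalized to Coomassie. IC50 from curves, reported as pIC50 ± SEM, n = 3.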

[2] = target: T2, Phospholipase A and acyltransferase 2 (Homo sapiens, UniProt Q9NWW9); assay: Inhibition of full-length C-terminal FLAG-tagged human PLAAT2 expressed in HEK293T cell lysate preincubated for 30 mins followed by MB064 addition and measured after 20 mins by SDS-PAGE based ABPP analysis; in short: as §1
T2 sequence (Q9NWW9 whole entry): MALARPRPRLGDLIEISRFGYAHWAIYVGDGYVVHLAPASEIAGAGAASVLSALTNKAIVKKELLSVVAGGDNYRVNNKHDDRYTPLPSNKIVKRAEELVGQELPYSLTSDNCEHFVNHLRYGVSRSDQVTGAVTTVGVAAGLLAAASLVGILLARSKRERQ

SMILES	IC50 [1] [nM]	IC50 [2] [nM]
O=C(CCc1ccc(Cl)cc1)C(=O)NCCc1ccccc1	398	631
O=C(CCCc1ccccc1)C(=O)NCCc1ccc(Oc2ccc(C(F)(F)F)cn2)cc1		158
